Results as given in ChEMBL document CHEMBL4351008, “Discovery of novel pyrimidine-based benzothiazole derivatives as potent cyclin-dependent kinase 2 inhibitors with anticancer activity” (Eur J Med Chem, 2019).

Columns and labels:
HCT-116 [1] = experiment: Induction of cell cycle arrest in human HCT116 cells assessed as debris content at 0.7 uM incubated for 24 hrs by PI staining based flow cytometric analysis (reference value: 0%); type: functional
HCT-116 [2] = experiment: Induction of apoptosis in human HCT116 cells assessed as live cells at 0.7 uM incubated for 24 hrs by Annexin-V-FITC/propidium iodide staining based flow cytometric analysis (reference value: 97.7%); type: functional
HCT-116 [3] = experiment: Induction of apoptosis in human HCT116 cells assessed as late apoptotic cells at 0.35 uM incubated for 24 hrs by Annexin-V-FITC/propidium iodide staining based flow cytometric analysis (reference value: 0.027%); type: functional
MCF7 = experiment: Antiproliferative activity against human MCF7 cells incubated for 48 hrs by MTT assay; type: functional, cell-based; conditions: MCF7, 48 h
In short: (§1)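 Cells kept at 37 °C in humidified 5% CO2: MDA-MB-231, MCF-7, HeLa and HCT116 in RPMI-1640; PC-3 in DMEM/F12; both media had 10% FBS. Compounds came from 60 mM DMSO stocks diluted in medium. At 70–80% confluence, cells got fresh medium with compound for 48 h at 37 °C, with 0.1% DMSO as negative control. MTT (5 mg/mL stock) was added for 4 h, and formazan was dissolved in DMSO and read at 570 nm. % inhibition was taken relative to control, IC50 was fitted, and data are mean ± SD of three independent experiments in duplicate.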

HCT-116 [4] = experiment: Induction of cell cycle arrest in human HCT116 cells assessed as accumulation at S phase at 0.35 uM incubated for 24 hrs by PI staining based flow cytometric analysis (reference value: 45.26%); type: functional
HCT-116 [5] = experiment: Induction of apoptosis in human HCT116 cells assessed as necrotic cells at 1.4 uM incubated for 24 hrs by Annexin-V-FITC/propidium iodide staining based flow cytometric analysis (reference value: 0%); type: functional
HCT-116 [6] = experiment: Induction of cell cycle arrest in human HCT116 cells assessed as accumulation at G0/G1 phase at 0.7 uM incubated for 24 hrs by PI staining based flow cytometric analysis (reference value: 37.26%); type: functional
HCT-116 [7] = experiment: Induction of cell cycle arrest in human HCT116 cells incubated for 24 hrs by PI staining based flow cytometric analysis; type: functional
HCT-116 [8] = experiment: Induction of cell cycle arrest in human HCT116 cells assessed as accumulation at G2/M phase at 1.4 uM incubated for 24 hrs by PI staining based flow cytometric analysis (reference value: 17.48%); type: functional
HCT-116 [9] = experiment: Induction of cell cycle arrest in human HCT116 cells assessed as accumulation at S phase at 0.7 uM incubated for 24 hrs by PI staining based flow cytometric analysis (reference value: 45.26%); type: functional
HCT-116 [10] = experiment: Induction of apoptosis in human HCT116 cells assessed as live cells at 0.35 uM incubated for 24 hrs by Annexin-V-FITC/propidium iodide staining based flow cytometric analysis (reference value: 97.7%); type: functional
HCT-116 [11] = experiment: Induction of apoptosis in human HCT116 cells assessed as necrotic cells at 0.35 uM incubated for 24 hrs by Annexin-V-FITC/propidium iodide staining based flow cytometric analysis (reference value: 0%); type: functional
HCT-116 [12] = experiment: Induction of apoptosis in human HCT116 cells assessed as late apoptotic cells at 0.7 uM incubated for 24 hrs by Annexin-V-FITC/propidium iodide staining based flow cytometric analysis (reference value: 0.027%); type: functional
HCT-116 [13] = experiment: Induction of apoptosis in human HCT116 cells assessed as early apoptotic cells at 0.35 uM incubated for 24 hrs by Annexin-V-FITC/propidium iodide staining based flow cytometric analysis (reference value: 2.28%); type: functional
[14] = biological target: T1, CDK2/Cyclin A2 (Homo sapiens) (UniProt P24941+P20248); experiment: Potency index, ratio of AZD5438 IC50 to compound IC50 for CDK2/cyclin A2 (unknown origin) using histone H1 and ATP as substrate incubated for 40 mins by kinase-glo luminescence assay; type: protein-complex assay
HCT-116 [15] = experiment: Induction of apoptosis in human HCT116 cells assessed as early apoptotic cells at 0.7 uM incubated for 24 hrs by Annexin-V-FITC/propidium iodide staining based flow cytometric analysis (reference value: 2.28%); type: functional
HCT-116 [16] = experiment: Induction of apoptosis in human HCT116 cells assessed as necrotic cells at 0.7 uM incubated for 24 hrs by Annexin-V-FITC/propidium iodide staining based flow cytometric analysis (reference value: 0%); type: functional
HCT-116 [17] = experiment: Induction of apoptosis in human HCT116 cells assessed as live cells at 1.4 uM incubated for 24 hrs by Annexin-V-FITC/propidium iodide staining based flow cytometric analysis (reference value: 97.7%); type: functional
HCT-116 [18] = experiment: Induction of cell cycle arrest in human HCT116 cells assessed as debris content at 0.35 uM incubated for 24 hrs by PI staining based flow cytometric analysis (reference value: 0%); type: functional
PC-3 = experiment: Antiproliferative activity against human PC3 cells incubated for 48 hrs by MTT assay; type: functional, cell-based; conditions: PC-3, 48 h; in short: as §1
HCT-116 [19] = experiment: Induction of cell cycle arrest in human HCT116 cells assessed as accumulation at G0/G1 phase at 0.35 uM incubated for 24 hrs by PI staining based flow cytometric analysis (reference value: 37.26%); type: functional
HCT-116 [20] = experiment: Induction of cell cycle arrest in human HCT116 cells assessed as debris content at 1.4 uM incubated for 24 hrs by PI staining based flow cytometric analysis (reference value: 0%); type: functional
HCT-116 [21] = experiment: Induction of apoptosis in human HCT116 cells assessed as late apoptotic cells at 1.4 uM incubated for 24 hrs by Annexin-V-FITC/propidium iodide staining based flow cytometric analysis (reference value: 0.027%); type: functional
HCT-116 [22] = experiment: Antiproliferative activity against human HCT116 cells incubated for 48 hrs by MTT assay; type: functional, cell-based; conditions: HCT-116, 48 h; in short: as §1
HCT-116 [23] = experiment: Induction of apoptosis in human HCT116 cells incubated for 24 hrs by Annexin-V-FITC/propidium iodide staining based flow cytometric analysis; type: functional, cell-based
CDK2/Cyclin A2 = CDK2/Cyclin A2 (Homo sapiens, UniProt P24941); experiment: Inhibition of CDK2/cyclin A2 (unknown origin) using histone H1 and ATP as substrate incubated for 40 mins by kinase-glo luminescence assay; type: protein-complex assay
HCT-116 [24] = experiment: Induction of cell cycle arrest in human HCT116 cells assessed as accumulation at G0/G1 phase at 1.4 uM incubated for 24 hrs by PI staining based flow cytometric analysis (reference value: 37.26%); type: functional
MDA-MB-231 = experiment: Antiproliferative activity against human MDA-MB-231 cells incubated for 48 hrs by MTT assay; type: functional, cell-based; conditions: MDA-MB-231, 48 h; in short: as §1
HCT-116 [25] = experiment: Induction of cell cycle arrest in human HCT116 cells assessed as accumulation at G2/M phase at 0.35 uM incubated for 24 hrs by PI staining based flow cytometric analysis (reference value: 17.48%); type: functional
[26] = biological target: T1, CDK2/Cyclin A2 (Homo sapiens); experiment: Inhibition of CDK2/cyclin A2 (unknown origin) using histone H1 and ATP as substrate at 1 uM incubated for 40 mins by kinase-glo luminescence assay relative to control; type: protein-complex assay
In short: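 Recombinant CDK2/cyclin A2 (0.2 µg/mL) was run with 0.1 mg/mL histone H1 and 10 µM ATP in 40 mM Tris pH 7.4, 10 mM MgCl2, 0.1 mg/mL BSA and 1 mM DTT, for 40 min at 30 °C. Compound was tested at 1 µM final, with 1% DMSO final. Remaining ATP was quantified by Kinase-Glo Plus luminescence, which is inversely related to kinase activity.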

HCT-116 [27] = experiment: Induction of cell cycle arrest in human HCT116 cells assessed as accumulation at S phase at 1.4 uM incubated for 24 hrs by PI staining based flow cytometric analysis (reference value: 45.26%); type: functional
HCT-116 [28] = experiment: Induction of cell cycle arrest in human HCT116 cells assessed as accumulation at G2/M phase at 0.7 uM incubated for 24 hrs by PI staining based flow cytometric analysis (reference value: 17.48%); type: functional
HeLa = experiment: Antiproliferative activity against human HeLa cells incubated for 48 hrs by MTT assay; type: functional, cell-based; in short: as §1
HCT-116 [29] = experiment: Induction of apoptosis in human HCT116 cells assessed as early apoptotic cells at 1.4 uM incubated for 24 hrs by Annexin-V-FITC/propidium iodide staining based flow cytometric analysis (reference value: 2.28%); type: functional

NS(=O)(=O)c1ccc(Nc2nccc(Nc3nc4ccc(F)cc4s3)n2)cc1
Activity (HCT-116 [1]): 6.86%
Activity (HCT-116 [2]): 64.3%
Activity (HCT-116 [3]): 9.07%
IC50 (MCF7): 10900 nM
Activity (HCT-116 [4]): 39.03%
Activity (HCT-116 [5]): 0.414%
Activity (HCT-116 [6]): 35.61%
Activity (HCT-116 [7]): Dose-dependent effect
Activity (HCT-116 [8]): 46.92%
Activity (HCT-116 [9]): 30.88%
Activity (HCT-116 [10]): 80.8%
Activity (HCT-116 [11]): 0.027%
Activity (HCT-116 [12]): 22.3%
Activity (HCT-116 [13]): 10.1%
Ratio IC50 [14]: 3
Activity (HCT-116 [15]): 13%
Activity (HCT-116 [16]): 0.384%
Activity (HCT-116 [17]): 51.4%
Activity (HCT-116 [18]): 0.74%
IC50 (PC-3): 920 nM
Activity (HCT-116 [19]): 36.61%
Activity (HCT-116 [20]): 39.3%
Activity (HCT-116 [21]): 29.1%
IC50 (HCT-116 [22]): 700 nM
Activity (HCT-116 [23]): Dose-dependent effect
IC50 (CDK2/Cyclin A2): 15.4 nM
Activity (HCT-116 [24]): 34.57%
IC50 (MDA-MB-231): 1800 nM
Activity (HCT-116 [25]): 24.36%
inhibition [26]: 94%
Activity (HCT-116 [27]): 18.51%
Activity (HCT-116 [28]): 33.51%
IC50 (HeLa): 450 nM
Activity (HCT-116 [29]): 19.1%
